Assays:
[1] = target: T1, Adenosine receptor A3 (Homo sapiens) (UniProt P0DMS8); experiment: Displacement of [3H]NECA from human adenosine A3 receptor expressed in human HeLa cells at 1 uM; type: cell-based
T1 sequence (whole entry): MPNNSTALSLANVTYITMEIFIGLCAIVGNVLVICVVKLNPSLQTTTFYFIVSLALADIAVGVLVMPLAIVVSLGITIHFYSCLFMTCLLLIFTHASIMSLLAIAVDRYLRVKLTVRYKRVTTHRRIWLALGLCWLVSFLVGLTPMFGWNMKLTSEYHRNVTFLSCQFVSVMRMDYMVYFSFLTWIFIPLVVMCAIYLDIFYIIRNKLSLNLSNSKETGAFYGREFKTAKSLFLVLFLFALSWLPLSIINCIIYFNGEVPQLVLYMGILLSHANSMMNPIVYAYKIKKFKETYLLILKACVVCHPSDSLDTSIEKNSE
Summary of the method: (§1)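 Specific radioligand binding measured in the presence of a single test concentration, 1 µM, at each receptor/cell system (A1 CHO with [3H]DPCPX; A2A HeLa with triazolotriazine phenol tracer; A2B HEK-293 with [3H]DPCPX; A3 HeLa with [3H]NECA). Reported as percent displacement of specific binding, n = 2.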

[2] = target: T2, Adenosine receptor A2b (Homo sapiens) (UniProt P29275); experiment: Displacement of [3H]DPCPX from human adenosine A2B receptor expressed in HEK-293 cells at 1 uM; type: cell-based; conditions: HEK293; summary of the method: as §1
T2 sequence (whole entry): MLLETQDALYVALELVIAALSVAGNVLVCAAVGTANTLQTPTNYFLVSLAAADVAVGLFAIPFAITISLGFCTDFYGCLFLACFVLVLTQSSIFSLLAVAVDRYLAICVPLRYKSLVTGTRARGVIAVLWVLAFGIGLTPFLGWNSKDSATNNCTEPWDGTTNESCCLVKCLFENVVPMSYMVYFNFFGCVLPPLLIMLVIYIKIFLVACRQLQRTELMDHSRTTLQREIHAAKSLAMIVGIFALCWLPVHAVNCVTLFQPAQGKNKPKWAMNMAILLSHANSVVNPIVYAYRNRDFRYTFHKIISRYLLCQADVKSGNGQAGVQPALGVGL

Adenosine receptor A2a [3] = target: T3, Adenosine receptor A2a (Homo sapiens, UniProt P29274); experiment: Displacement of [3H]4-(2-[7-Amino-2-(2-furyl) [1,2,4]triazolo[2,3-alpha] [1,3,5]triazin-5-ylamino]ethyl)phenol from human adenosine A2A receptor expressed in human HeLa cells at 1 uM; type: cell-based; summary of the method: as §1
[4] = target: T4, Adenosine receptor A1 (Homo sapiens) (UniProt P30542); experiment: Displacement of [3H]DPCPX from human adenosine A1 receptor expressed in CHO cells at 1 uM; type: cell-based; summary of the method: as §1
T4 sequence (whole entry): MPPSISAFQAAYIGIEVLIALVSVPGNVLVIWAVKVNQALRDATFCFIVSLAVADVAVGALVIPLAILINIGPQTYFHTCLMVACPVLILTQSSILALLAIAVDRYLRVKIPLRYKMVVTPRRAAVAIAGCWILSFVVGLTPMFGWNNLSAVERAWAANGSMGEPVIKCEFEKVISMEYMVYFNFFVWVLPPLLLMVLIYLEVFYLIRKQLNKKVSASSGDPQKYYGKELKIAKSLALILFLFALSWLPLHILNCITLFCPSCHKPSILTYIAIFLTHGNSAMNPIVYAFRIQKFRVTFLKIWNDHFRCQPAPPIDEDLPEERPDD

Adenosine receptor A3 = target: T5, Adenosine receptor A3 (Homo sapiens, UniProt P0DMS8); experiment: Displacement of [3H]NECA from human adenosine A3 receptor expressed in human HeLa cells; type: cell-based
T5 sequence (P0DMS8 whole entry): T1 sequence (whole entry)

Adenosine receptor A2b = target: T6, Adenosine receptor A2b (Homo sapiens, UniProt P29275); experiment: Displacement of [3H]DPCPX from human adenosine A2B receptor expressed in HEK-293 cells; type: cell-based, HEK293
T6 sequence (P29275 whole entry): T2 sequence (whole entry)

Adenosine receptor A2a [5] = target: T3, Adenosine receptor A2a; experiment: Displacement of [3H]4-(2-[7-Amino-2-(2-furyl) [1,2,4]triazolo[2,3-alpha] [1,3,5]triazin-5-ylamino]ethyl)phenol from human adenosine A2A receptor expressed in human HeLa cells; type: cell-based
Adenosine receptor A1 = target: T7, Adenosine receptor A1 (Homo sapiens, UniProt P30542); experiment: Displacement of [3H]DPCPX from human adenosine A1 receptor expressed in CHO cells; type: cell-based
T7 sequence (P30542 whole entry): T4 sequence (whole entry)

T3 sequence (P29274 whole entry): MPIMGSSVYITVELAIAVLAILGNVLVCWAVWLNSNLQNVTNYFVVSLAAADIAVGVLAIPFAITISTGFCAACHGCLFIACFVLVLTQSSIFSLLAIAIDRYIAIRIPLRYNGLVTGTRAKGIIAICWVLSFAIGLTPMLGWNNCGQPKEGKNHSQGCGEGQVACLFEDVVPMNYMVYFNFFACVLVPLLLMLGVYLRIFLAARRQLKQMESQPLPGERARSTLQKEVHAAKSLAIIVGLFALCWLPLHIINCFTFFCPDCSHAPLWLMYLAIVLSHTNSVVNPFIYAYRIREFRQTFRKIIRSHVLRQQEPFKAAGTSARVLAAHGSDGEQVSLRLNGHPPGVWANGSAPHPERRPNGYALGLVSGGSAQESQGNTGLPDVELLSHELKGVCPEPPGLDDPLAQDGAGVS

COc1cccc(OC)c1-c1cc(NC(C)=O)nc(-c2c(OC)cccc2OC)n1
inhibition [1]: 4%
inhibition [2]: 3%
inhibition (Adenosine receptor A2a [3]): 1%
inhibition [4]: 4%

COc1ccc(-c2cc(NC(C)=O)nc(-c3ccc(OC)cc3)n2)cc1
inhibition [2]: 2%
inhibition (Adenosine receptor A2a [3]): 4%
inhibition [4]: 2%

COc1ccccc1-c1cc(NC(C)=O)nc(-c2ccccc2OC)n1
inhibition [2]: 7%
inhibition (Adenosine receptor A2a [3]): 15%
inhibition [4]: 4%

COc1ccc(OC)c(-c2cc(NC(C)=O)nc(-c3cc(OC)ccc3OC)n2)c1
Ki (Adenosine receptor A3): 6.3 nM
inhibition [2]: 1%
inhibition (Adenosine receptor A2a [3]): 17%
inhibition [4]: 4%

CC(=O)Nc1cc(-c2ccc(OC(F)(F)F)cc2)nc(-c2ccc(OC(F)(F)F)cc2)n1
Ki (Adenosine receptor A3): 389 nM
inhibition [2]: 4%
inhibition (Adenosine receptor A2a [3]): 1%
inhibition [4]: 8%

COc1cccc(-c2cc(NC(C)=O)nc(-c3cccc(OC)c3)n2)c1
Ki (Adenosine receptor A3): 2.8 nM
Ki (Adenosine receptor A2b): 67.5 nM
Ki (Adenosine receptor A2a [5]): 49.4 nM
Ki (Adenosine receptor A1): 22.6 nM

COc1ccc(-c2cc(NC(C)=O)nc(-c3ccc(OC)cc3OC)n2)c(OC)c1
inhibition [2]: 7%
inhibition (Adenosine receptor A2a [3]): 10%
inhibition [4]: 3%

CC(=O)Nc1cc(-c2ccc3c(c2)OCO3)nc(-c2ccc3c(c2)OCO3)n1
inhibition [2]: 6%
Ki (Adenosine receptor A1): 17 nM

COc1cccc(-c2cc(NC(C)=O)nc(-c3cccc(OC)c3OC)n2)c1OC
Ki (Adenosine receptor A3): 42.4 nM
Ki (Adenosine receptor A2b): 494 nM
Ki (Adenosine receptor A2a [5]): 375 nM
inhibition [4]: 10%

COc1cc(-c2cc(NC(C)=O)nc(-c3cc(OC)c(OC)c(OC)c3)n2)cc(OC)c1OC
Ki (Adenosine receptor A3): 26.1 nM
inhibition [2]: 1%
inhibition (Adenosine receptor A2a [3]): 1%
inhibition [4]: 14%

CC(=O)Nc1cc(-c2ccccc2)nc(-c2ccccc2)n1
inhibition [2]: 22%

CCOc1ccc(-c2cc(NC(C)=O)nc(-c3ccc(OCC)cc3)n2)cc1
Ki (Adenosine receptor A3): 40.2 nM
inhibition [2]: 1%
inhibition (Adenosine receptor A2a [3]): 2%
inhibition [4]: 12%

COc1cc(OC)cc(-c2cc(NC(C)=O)nc(-c3cc(OC)cc(OC)c3)n2)c1
Ki (Adenosine receptor A3): 55 nM
inhibition [2]: 1%
inhibition (Adenosine receptor A2a [3]): 3%
inhibition [4]: 15%

COc1ccc(/C=C/c2cc(NC(C)=O)nc(/C=C/c3ccc(OC)cc3)n2)cc1
Ki (Adenosine receptor A3): 513 nM
inhibition [2]: 2%
inhibition (Adenosine receptor A2a [3]): 13%
inhibition [4]: 16%

COc1ccc(-c2cc(NC(C)=O)nc(-c3ccc(OC)c(OC)c3)n2)cc1OC
Ki (Adenosine receptor A3): 5.2 nM
inhibition [2]: 2%
inhibition (Adenosine receptor A2a [3]): 5%
inhibition [4]: 10%

— ChEMBL document CHEMBL2311331, “Selective and potent adenosine A3 receptor antagonists by methoxyaryl substitution on the N-(2,6-diarylpyrimidin-4-yl)acetamide scaffold” (Eur J Med Chem, 2013)
